From PubChem
GPR7 antag – blocks human GPR7 receptor signaling | P48145 | GPR7-expressing cells, fluorescence antagonist assay | inhibition, % at 4.4 µM | 290,000 tested, 1.1% active; in the data active = inhibition above about 16%, passing the limit was not always enough;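 note: cells stimulated with the agonist NPW; 0% = agonist with vehicle and 100% = vehicle without agonist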
PGE2 EP2 inh – blocks the human prostaglandin E2 receptor EP2. P43116. inhibition, % at 25 µM. AID 1422. C6 glioma cells expressing human EP2, cAMP TR-FRET; cells stimulated with saturating PGE2. 260,000 tested, 0.52% active;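 active = percent inhibition above 40 after rounding to a whole number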;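 note: rat C6 glioma host cells with rolipram phosphodiesterase inhibitor present; the protocol text gives 20 µM as final concentration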
CHO parental Ca – counter-screen for OX1R antagonists: effect in parental CHO cells | parental CHO-K1, ATP-induced calcium, Fluo-8 fluorescence | inhibition, % at 5.6 µM | 330,000 tested, 0.63% active;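 active = inhibition above that plate's mean sample inhibition plus 3 SD, cut at about 26% in these data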;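 note: 0% = ATP-challenged DMSO wells and 100% = DMSO wells without ATP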
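Assay system: untransfected parental CHO cell line. Also added: ATP agonist challenge. Dosing: one dose, 5.6 µM nominal. Measured by: Fluo-8 fluorescence. Read-out: % inhibition. Benchmarks: ATP wells versus no-ATP DMSO wells. Repeats: no replicates.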
OX1R antag-1 – antagonists of human orexin 1 receptor; AID 434989; CHO/OX1R cells, Fluo-8 calcium fluorescence, orexin A; 330,000 tested, 0.43% active; inhibition, % at 5 µM;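 active = inhibition above its plate's threshold, mean inhibition of all tested compounds on the plate plus 3 SD, cut at about 37% in these data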;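 note: 0% = orexin A challenge wells and 100% = SB-334867-A antagonist wells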
Target sequence (O43613 whole entry, looked up): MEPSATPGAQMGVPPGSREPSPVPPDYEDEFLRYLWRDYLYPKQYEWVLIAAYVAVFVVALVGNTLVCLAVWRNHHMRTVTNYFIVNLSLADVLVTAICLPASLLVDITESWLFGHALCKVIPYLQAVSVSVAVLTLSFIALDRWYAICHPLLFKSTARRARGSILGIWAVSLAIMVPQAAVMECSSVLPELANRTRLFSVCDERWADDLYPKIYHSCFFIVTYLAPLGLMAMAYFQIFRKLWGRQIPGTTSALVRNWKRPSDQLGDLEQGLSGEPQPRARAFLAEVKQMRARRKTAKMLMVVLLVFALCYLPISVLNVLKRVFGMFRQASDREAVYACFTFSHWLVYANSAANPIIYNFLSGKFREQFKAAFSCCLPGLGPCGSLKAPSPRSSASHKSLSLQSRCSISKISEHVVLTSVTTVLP
EP2 mod – EP2 receptor (human) modulation. induction, % at 25 µM. 260,000 tested, 0.83% active. EP2-expressing cells, cAMP HTRF FRET, PGE2 co-stimulation. P43116;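 active = compounds whose cAMP rise, as percent of the full-agonist control response, exceeds 60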;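 note: rat C6 glioma line stably carrying human EP2 under a CMV promoter; the protocol text gives 20 µM as final concentration; 100% = response of wells given 1 µM PGE2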
OX1R antag-2 – antagonists of human orexin 1 receptor (OX1R) | OX1R-expressing cells, FRET antagonist read-out | inhibition, % at 6.6 µM | 330,000 tested, 1.8% active; in the data active = inhibition mostly above about 38%, no sharp cut-off; inactive = mostly below about 40%;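 note: 0% = agonist challenge alone and 100% = reference antagonist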
* marks the source's active call; other numbers are inactive results; x = not tested or not shown; ! = not active in a repeat. Sampled rows, rich in hits. Any-hit rate of the full collection: about 3.7%.

SMILES	GPR7 antag	PGE2 EP2 inh	CHO parental Ca	OX1R antag-1	EP2 mod	OX1R antag-2
COc1ccc(-n2c(=O)c3c(C)c(C)sc3n(Cc3cccc(F)c3)c2=O)c(OC)c1	-12.6	4.6	-5.4	-16.3	60.6*	2.2
N#Cc1ccccc1OCC(=O)Nc1ccc(S(=O)(=O)N2CCOCC2)cc1	x	x	-4.1	-77.9	x	7.1
O=C(NN1C(=O)C2C3C=CC(C4CC34)C2C1=O)c1ccc(Cl)cc1Cl (centres undefined)	-4.6	3.1	-9.1	-17.6	-0.8	-0.3
CCCCCCCOC(=O)c1ccc(OC(=O)c2cccnc2)cc1	-4.3	4.6	-4.1	-16.2	19.7	24.0
CC(C)(C)CC(C)(C)NC(=S)NC1CCN(Cc2ccccc2)CC1	27.5*	11.7	0.7	-20.4	-15.3	1.9
COCCOC(=O)c1[nH]c2c(c1C)C(=O)CC(c1ccccc1)C2 (centres undefined)	13.7	x	42.0*	-5.8	-0.6	26.9
O=C(c1ccc(F)cc1)N1CCN2C(=O)c3ccccc3C12c1ccc(Cl)cc1 (centres undefined)	16.0*	4.5	-25.7	-28.2	23.5	26.9
S=c1[nH]nc(-c2ccncc2)n1/N=C/c1cn(-c2ccccc2)nc1-c1ccccc1	-13.4	7.7	-67.9	-58.5	-20.0	52.1*
CCc1cc2c(C)cc(=O)oc2cc1Oc1ncccc1[N+](=O)[O-]	-16.3	5.4	-4.5	-11.0	-0.7	12.6
CCOC(=O)C1(C)/C(=N/Nc2cccc(Cl)c2)C(=O)C(=O)N1c1ccccc1 (centres undefined)	-10.7	6.8	-16.9	-17.3	-5.5	31.2
Cc1cccc(C)c1OCCSc1nc2ccccc2n1CC(=O)O	0.2	x	-4.0	-13.1	x	33.9
COc1cc([N+](=O)[O-])c2ncsc2c1	-0.1	11.3	-11.3	-7.3	24.3	69.2*
CCCCN(C(=O)c1ccc([N+](=O)[O-])o1)c1c(N)n(CCCC)c(=O)[nH]c1=O	x	x	-21.7	-22.4	x	62.4*
Oc1cc(-n2cccn2)c(O)cc1-n1cccn1	46.3*	114.4*	1.0	-13.5	-46.5	7.3
CCCCCCCCNC(C)C(O)c1ccc(SC(C)C)cc1 (centres undefined)	-6.7	115.3*!	11.7	-6.4	-23.0	0.0
COc1ccccc1CNC(=O)c1ccccc1OC	4.7	-3.1	-13.6	-24.1	2.0	12.1
Cc1ccc(NC(=O)CCn2c(=O)c3cccn3c3ccccc32)c(C)c1	-7.1	x	-10.8	-29.6	x	8.2
CC1Oc2ccccc2N(CC(=O)c2ccccc2)C1=O (centres undefined)	-3.8	5.6	-12.3	-23.9	42.5	7.6
Cn1cccc1/C=C1\Cc2ccccc2C1=O	2.7	5.8	-10.2	-1.3	-46.4	40.4
C1=C(c2ccc(-c3ccccc3)cc2)Nc2ncnn2C1c1ccco1 (centres undefined)	25.6*	12.0	x	x	0.2	x
COc1ccc(CNC(=O)c2c(O)c3ccccc3n(C)c2=O)cc1	-6.1	x	2.8	-6.3	x	4.7
CC1(C)CC(N2CCCC2)=CC(=[N+]2CCCCCC2)C1	25.9*	10.2	5.8	-18.9	-30.5	5.0
CC(=O)c1ccc(NC(=O)c2ccc3nc(C)sc3c2)cc1	-19.5	11.6	-11.6	0.8	-36.0	60.9*
O=c1c2sc(-c3ccccc3)cc2nc2n1CCC2	0.9	2.7	-10.4	-15.5	-28.4	52.0*
Cc1ccc(NC(=O)c2nc(S(=O)(=O)Cc3ccccc3C)ncc2Cl)cc1C	20.7	x	39.5*	25.2	x	34.1
SMILES	GPR7 antag	PGE2 EP2 inh	CHO parental Ca	OX1R antag-1	EP2 mod	OX1R antag-2
Cn1cnnc1Sc1ccc(C(=O)OCC(=O)NC2CC2)cc1[N+](=O)[O-]	-5.0	5.9	x	x	-34.1	x
Cc1cnc(C(=O)OCC(=O)NC(=O)c2ccccc2)cn1	x	x	-4.7	-16.1	x	11.2
Cc1cc2ccccn2c1C(=O)c1ccncc1	13.2	18.1	2.7	0.6	10.6	32.2*
Cc1cc(C)cc(NC(=O)c2cc(C)n(Cc3cccs3)c2C)c1	-13.9	14.3	58.6*	9.9	-34.4	16.6
CC1(c2nnc(-c3ccccc3)o2)CC(c2ccc(Cl)cc2)=NO1 (centres undefined)	x	14.8	-19.6	-11.3	-9.0	17.1
CC(NC(=O)[C@H](NC(=O)[C@@H]1Cc2ccccc2CN1)c1ccccc1)c1ccccc1 (some centres undefined)	-7.1	x	-16.4	-15.9	x	50.0*
CC(C)Cn1c(N)c(C(=O)COC(=O)C2=COCCO2)c(=O)n(C)c1=O	18.5*	5.1	-17.7	-11.8	-11.3	10.1
CC(=O)OC[C@]12CC[C@H]3[C@@](C)(CC[C@H]4C(C)(C)CCC[C@]34C)[C@@H]1C[C@@H](C1=CC(=O)O[C@@H]1OC(C)=O)O2	x	x	1.9	-12.2	x	7.3
Cc1cccnc1Nc1nc(-c2ccc(F)cc2)cs1	-36.1	x	-16.6	-36.9	x	10.0
N#Cc1ccc(-c2cccnc2)nc1SCc1ccc(Cl)cc1Cl	-3.2	8.5	-17.2	-22.7	49.8	18.4
COc1ccccc1NC(=O)N1CCN(c2ccc3nnc(-c4ccc(F)cc4)n3n2)CC1	-19.3	8.1	-28.6	-26.9	19.4	10.4
c1ccc(CSc2nnc(-c3ccco3)n2Cc2ccco2)cc1	8.0	13.7	-22.4	11.1	24.5	33.1
CCCCc1nnc(NC(=O)C=C(C)C)s1	0.4	11.0	-14.9	-25.6	13.2	5.5
CCOC(=O)c1ccc(CNC(=O)C2CCC(=O)N(Cc3cccc(OC)c3)C2)o1 (centres undefined)	17.7	x	-4.5	-13.6	x	16.9
CCN(CC)c1ccc(NC(=O)/C=C\c2ccccc2Cl)cc1	9.9	7.5	-17.9	12.0	10.6	40.1*
CCc1nc2ccc(C(=O)NCc3ccco3)cc2nc1CC	-6.7	8.8	-15.7	-9.6	-23.2	22.1
CCCn1c(SCC(=O)Nc2cccc(C)n2)nc2c1c(=O)n(C)c(=O)n2C	3.5	10.8	-8.2	-17.5	3.0	12.5
CC(C)OCCCNc1nc(-c2ccccc2)nc2ccccc12	-17.5	x	-17.2	23.3	x	51.5*
C[N+](C)(C)CCN[N@+]1(C)CCCc2ccccc21	x	40.5*	x	x	18.6	x
O=[N+]([O-])c1ccc(S(=O)(=O)c2cccc(C(F)(F)F)c2)nc1	x	x	41.0*	30.8	x	39.7
O=C(N/N=C/C=C\c1ccccc1[N+](=O)[O-])c1cccnc1	-14.2	8.2	-7.6	1.3	-31.6	14.6
COc1ccc(C2CC(=O)C3=C(C2)NC(C)=C(C(=O)OC2CCCC2)C3c2ccc(C)o2)cc1OC (centres undefined)	x	40.0*	x	x	-6.2	x
CSc1nnc2c3cc(F)ccc3n(C)c2n1	-3.3	x	1.8	-18.9	x	19.1
COc1ccccc1NC(=O)Nc1nn(C)c2cccc(OC)c12	-14.2	11.9	-41.8	-40.7	75.3*	33.5
Clc1ccc(-c2nnc(-c3ccccc3)c(-c3ccccc3)n2)cc1	-3.5	6.8	-34.6	-27.3	33.5	18.7
